Data taken from ChEMBL document CHEMBL5126598, “Defined stereoisomers of 2″-amino NAD+ and their activity against human sirtuins and a bacterial (ADP-ribosyl) transferase” (Bioorg Med Chem, 2022).

Assays:
[1] = biological target: T1, NAD-dependent protein deacetylase sirtuin-2 (Homo sapiens) (UniProt Q8IXJ6); test: Inhibition of human SIRT2 using fluorogenic ZMAL as substrate at 250 uM incubated for 4 hrs in the presence of beta-NAD+ as cofactor by fluorescence based microplate reader analysis relative to control
T1 sequence (whole entry): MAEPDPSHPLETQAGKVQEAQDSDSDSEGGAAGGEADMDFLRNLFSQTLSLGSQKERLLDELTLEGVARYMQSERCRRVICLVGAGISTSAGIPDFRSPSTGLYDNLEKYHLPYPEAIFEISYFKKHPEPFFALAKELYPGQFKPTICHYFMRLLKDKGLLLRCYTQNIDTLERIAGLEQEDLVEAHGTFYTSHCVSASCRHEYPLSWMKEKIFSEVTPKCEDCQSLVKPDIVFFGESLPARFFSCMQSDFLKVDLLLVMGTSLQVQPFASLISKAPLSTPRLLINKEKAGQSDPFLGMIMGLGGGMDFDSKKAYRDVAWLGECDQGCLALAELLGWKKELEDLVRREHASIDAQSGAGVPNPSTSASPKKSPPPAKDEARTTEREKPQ
Method in brief: (§1)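 Recombinant SIRT1, SIRT2 or SIRT3 (0.5 U) in 50 mM Tris/HCl, 137 mM NaCl, 2.7 mM KCl with ZMAL 10.5 μM, β-NAD+ 500 μM and 8.3% (v/v) DMSO (final), plus compound; 4 h at 37 °C with shaking. Trypsin stop solution containing 8 mM nicotinamide added, 20 min at 37 °C, then fluorescence read. Single concentrations tested first; IC50 only for near-complete inhibitors; means of 3 experiments.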

[2] = biological target: T2, NAD-dependent protein deacetylase sirtuin-3, mitochondrial (Homo sapiens) (UniProt Q9NTG7); test: Inhibition of human SIRT3 using fluorogenic ZMAL as substrate at 250 uM incubated for 4 hrs in the presence of beta-NAD+ as cofactor by fluorescence based microplate reader analysis relative to control; method in brief: as §1
T2 sequence (whole entry): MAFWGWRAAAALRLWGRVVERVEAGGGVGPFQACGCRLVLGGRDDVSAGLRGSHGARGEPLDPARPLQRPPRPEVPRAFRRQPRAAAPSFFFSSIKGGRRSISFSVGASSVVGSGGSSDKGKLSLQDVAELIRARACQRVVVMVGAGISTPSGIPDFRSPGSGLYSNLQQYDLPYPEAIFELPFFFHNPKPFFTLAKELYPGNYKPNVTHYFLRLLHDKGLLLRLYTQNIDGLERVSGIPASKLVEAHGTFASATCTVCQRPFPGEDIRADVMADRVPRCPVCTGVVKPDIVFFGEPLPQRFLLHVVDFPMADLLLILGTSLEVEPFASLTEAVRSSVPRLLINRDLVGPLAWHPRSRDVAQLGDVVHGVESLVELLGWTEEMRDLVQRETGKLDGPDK

[3] = Chemical stability of the compound in sirtuin assay buffer at pH 8.0 assessed as nicotinamide cleavage measured every 60 mins for 4 hrs by HPLC analysis; type: physicochemical; details: read-out: Activity
[4] = biological target: T3, SIRT2 (NAD-dependent protein deacetylase sirtuin-2) (Homo sapiens, UniProt Q8IXJ6); test: Chemical stability of the compound in sirtuin assay buffer at pH 8.0 assessed as human SIRT2 mediated nicotinamide cleavage measured upto 4 hrs in the presence of ZMAL substrate by HPLC analysis; type: ADME; details: pH 8, probe ZMAL substrate, read-out: Activity
T3 sequence (Q8IXJ6 whole entry): T1 sequence (whole entry)

[5] = biological target: T4, NAD-dependent protein deacetylase sirtuin-1 (Homo sapiens) (UniProt Q96EB6); test: Inhibition of human SIRT1 using fluorogenic ZMAL as substrate at 250 uM incubated for 4 hrs in the presence of beta-NAD+ as cofactor by fluorescence based microplate reader analysis relative to control; method in brief: as §1
T4 sequence (whole entry): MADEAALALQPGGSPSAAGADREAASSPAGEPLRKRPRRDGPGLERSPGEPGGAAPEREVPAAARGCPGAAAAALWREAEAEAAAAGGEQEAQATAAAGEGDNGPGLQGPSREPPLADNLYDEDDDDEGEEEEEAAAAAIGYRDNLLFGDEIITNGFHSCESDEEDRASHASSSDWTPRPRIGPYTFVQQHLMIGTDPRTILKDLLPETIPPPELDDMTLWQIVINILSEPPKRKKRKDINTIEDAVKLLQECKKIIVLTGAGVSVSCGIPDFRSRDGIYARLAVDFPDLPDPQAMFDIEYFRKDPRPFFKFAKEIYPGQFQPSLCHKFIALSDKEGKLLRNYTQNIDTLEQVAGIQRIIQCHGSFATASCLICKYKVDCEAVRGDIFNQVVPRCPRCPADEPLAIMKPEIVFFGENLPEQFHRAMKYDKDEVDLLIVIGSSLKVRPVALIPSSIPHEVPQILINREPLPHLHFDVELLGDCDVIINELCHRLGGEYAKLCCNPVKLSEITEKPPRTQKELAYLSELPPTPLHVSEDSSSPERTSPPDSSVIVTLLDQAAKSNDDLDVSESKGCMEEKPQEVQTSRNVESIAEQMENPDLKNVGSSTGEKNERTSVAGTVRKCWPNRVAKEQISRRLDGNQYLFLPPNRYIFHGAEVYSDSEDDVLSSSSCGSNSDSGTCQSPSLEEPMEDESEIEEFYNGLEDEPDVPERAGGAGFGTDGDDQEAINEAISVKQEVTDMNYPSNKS

[6] = biological target: T4, NAD-dependent protein deacetylase sirtuin-1 (Homo sapiens); test: Inhibition of human SIRT1 using fluorogenic ZMAL as substrate at 100 uM incubated for 4 hrs in the presence of beta-NAD+ as cofactor by fluorescence based microplate reader analysis relative to control; method in brief: as §1
[7] = biological target: T5, NAD-dependent protein deacetylase sirtuin-2 (Homo sapiens, UniProt Q8IXJ6); test: Inhibition of human SIRT2 using fluorogenic ZMAL as substrate incubated for 4 hrs in the presence of beta-NAD+ as cofactor by fluorescence based microplate reader analysis; method in brief: as §1
T5 sequence (Q8IXJ6 whole entry): T1 sequence (whole entry)

[8] = biological target: T2, NAD-dependent protein deacetylase sirtuin-3, mitochondrial (Homo sapiens); test: Inhibition of human SIRT3 using fluorogenic ZMAL as substrate at 100 uM incubated for 4 hrs in the presence of beta-NAD+ as cofactor by fluorescence based microplate reader analysis relative to control; method in brief: as §1
[9] = Chemical stability of the compound in sirtuin assay buffer at pH 8.0 assessed as nicotinamide cleavage measured every 30 mins for 4 hrs by HPLC analysis; type: physicochemical; details: read-out: Activity
[10] = system: Photorhabdus luminescens; test: Displacement of [32P]NAD+ from Photorhabdus luminescens TccC3hvr ART domain assessed as inhibition of ADP-ribosylation of alpha-skeletal muscle actin preincubated for 15 mins followed by TccC3hvr addition and measured after 6 mins by SDS-PAGE based autoradiography; details: dose 10-100 µM, time 21.0 min, DDE = dose-dependent effect
Method in brief: (§2)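 α-Skeletal muscle actin 1 μM with 1 μM NAD+ plus [32P]NAD+ (0.5 μCi per sample) in G buffer (5 mM Tris-HCl, 0.2 mM CaCl2, 0.2 mM ATP, 0.5 mM DTT, pH 8.0). Compound (10, 30 or 100 μM) preincubated 15 min at 21 °C, then 70 nM TccC3hvr ART domain added; 6 min at 21 °C, stopped with SDS Laemmli buffer. SDS-PAGE (12.5%), autoradiography; % inhibition versus control.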

[11] = system: Photorhabdus luminescens; test: Displacement of [32P]NAD+ from Photorhabdus luminescens TccC3hvr ART domain assessed as inhibition of ADP-ribosylation of alpha-skeletal muscle actin at 100 uM preincubated for 15 mins followed by TccC3hvr addition and measured after 6 mins by SDS-PAGE based autoradiography; details: time 21.0 min; method in brief: as §2
[12] = biological target: T6, NAD-dependent protein deacetylase sirtuin-1 (Homo sapiens, UniProt Q96EB6); test: Inhibition of human SIRT1 using fluorogenic ZMAL as substrate incubated for 4 hrs in the presence of beta-NAD+ as cofactor by fluorescence based microplate reader analysis; method in brief: as §1
T6 sequence (Q96EB6 whole entry): T4 sequence (whole entry)

[13] = biological target: T2, NAD-dependent protein deacetylase sirtuin-3, mitochondrial (Homo sapiens); test: Inhibition of human SIRT3 using fluorogenic ZMAL as substrate at 1 mM incubated for 4 hrs in the presence of beta-NAD+ as cofactor by fluorescence based microplate reader analysis relative to control; method in brief: as §1

Structure (SMILES)	inhibition [1] [%]	inhibition [2] [%]	degraded at 4 h [3] [%]	metabolised at 4 h [4] [%]	inhibition [5] [%]	inhibition [6] [%]	IC50 [7] [µM]	inhibition [8] [%]	degraded at 4 h [9] [%]	inhibition [10]	inhibition [11] [%]	IC50 [12] [µM]	inhibition [13] [%]
[N-]=[N+]=N[C@@H]1C([n+]2cccc(C(N)=O)c2)O[C@H](COP(=O)(O)OP(=O)(O)OC[C@H]2O[C@@H](n3cnc4c(N)ncnc43)[C@H](O)[C@@H]2O)[C@H]1O (stereo partly specified)	21	34	–	–	–	–	–	–	–	–	–	–	–
NC(=O)c1ccc[n+]([C@H]2O[C@H](COP(=O)(O)OP(=O)(O)OC[C@H]3O[C@@H](n4cnc5c(N)ncnc54)[C@H](O)[C@@H]3O)[C@@H](O)[C@H]2N)c1	–	13	4.1	4.1	63	13	118	8	–	–	–	–	–
NC(=O)c1ccc[n+]([C@@H]2O[C@H](COP(=O)(O)OP(=O)(O)OC[C@H]3O[C@@H](n4cnc5c(N)ncnc54)[C@H](O)[C@@H]3O)[C@@H](O)[C@H]2N)c1	–	19	–	15.1	65	18	151	12	8.4	Dde	77	–	–
NC(=O)c1ccc[n+]([C@@H]2O[C@H](COP(=O)(O)OP(=O)(O)OC[C@H]3O[C@@H](n4cnc5c(N)ncnc54)[C@H](O)[C@@H]3O)[C@@H](O)[C@@H]2N)c1	–	–	–	–	–	–	153	–	–	–	–	176	47
